The values below come from ChEMBL document CHEMBL3580634, “Discovery of a high affinity and selective pyridine analog as a potential positron emission tomography imaging agent for cannabinoid type 2 receptor” (J Med Chem, 2015).

Data set [1] can be described thus: Lipophilicity, log D of the compound in n-octanol/phosphate buffer pH 7.4 by shake flask method. The data set is classed as physicochemical.
For data set [2], the target named is T1, Cannabinoid receptor 2 (Homo sapiens, UniProt P34972). In words: Activity at human CB2 receptor expressed in CHO cells assessed as cAMP accumulation incubated for 30 mins by time-resolved FRET assay. The class given is functional, cell-based. In short, it runs like this: (§1)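 CHO cells expressing human CB1 or CB2 were seeded 1 day before in DMEM/HT supplement/10% FCS. Medium was replaced with Krebs Ringer bicarbonate buffer containing 1 mM IBMX, 30 min at 30 °C, then compound added for 30 min at 30 °C. cAMP was read by time-resolved FRET (cAMP-Nano-TRF kit) against a standard curve from 10 μM to 0.13 nM. Ten concentrations in triplicate, single experiment.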
On the technique in general: Changes in cAMP serve as a functional read-out for many G protein-coupled receptors.

A further data set addresses Cannabinoid receptor 1 (Homo sapiens, UniProt P21554). The data set is described as follows: Activity at human CB1 receptor expressed in CHO cells assessed as cAMP accumulation incubated for 30 mins by time-resolved FRET assay. The data set is classed as functional, cell-based. A digest of the protocol: as §1
Data set [3] has as its target T1, Cannabinoid receptor 2. The data set is described as follows: Displacement of [3H]CP-55,940 from human CB2 receptor expressed in CHO cell membranes. In short, it runs like this: (§2)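 Membranes from CHO cells expressing human or murine CB2 were incubated with [3H]CP-55,940 in 50 mM Tris, 5 mM MgCl2, 2.5 mM EGTA, 0.1% fatty-acid-free BSA, pH 7.4, 1 h at 30 °C with shaking. Reaction stopped by filtration through PEI-coated GF/B. Ki from nonlinear regression using saturation-derived Kd. Ten concentrations in triplicate.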
Background: In a radioligand displacement assay an active substance lowers the binding of a labelled ligand.

Data set [4] concerns the target Cannabinoid receptor 2 (Mus musculus, UniProt P47936). The data set is described as follows: Displacement of [3H]CP-55,940 from mouse CB2 receptor expressed in CHO cell membranes. In short, it runs like this:
as §2

A further data set deals with CHO. The data set is described as follows: Selectivity index, ratio of EC50 for human CB1 receptor expressed in CHO cells to EC50 for human CB2 receptor expressed in CHO cells. The class given is cell-based.
Data set [5] can be described thus: Substrate activity at P-gp (unknown origin). The class given is ADME. To be noted: human.

SMILES strings stand for the structures.

Sequence of Cannabinoid receptor 2 (Mus musculus, UniProt P47936) (P47936 whole entry): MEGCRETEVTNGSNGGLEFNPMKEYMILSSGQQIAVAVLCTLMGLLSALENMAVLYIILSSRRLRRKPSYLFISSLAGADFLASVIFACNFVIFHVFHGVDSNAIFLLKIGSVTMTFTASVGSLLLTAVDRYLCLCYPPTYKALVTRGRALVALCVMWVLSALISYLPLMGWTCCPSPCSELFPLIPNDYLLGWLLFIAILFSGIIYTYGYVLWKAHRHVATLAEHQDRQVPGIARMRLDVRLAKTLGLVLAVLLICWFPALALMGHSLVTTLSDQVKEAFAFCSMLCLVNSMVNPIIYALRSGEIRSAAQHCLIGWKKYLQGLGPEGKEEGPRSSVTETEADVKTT
Sequence of Cannabinoid receptor 1 (P21554 whole entry, looked up): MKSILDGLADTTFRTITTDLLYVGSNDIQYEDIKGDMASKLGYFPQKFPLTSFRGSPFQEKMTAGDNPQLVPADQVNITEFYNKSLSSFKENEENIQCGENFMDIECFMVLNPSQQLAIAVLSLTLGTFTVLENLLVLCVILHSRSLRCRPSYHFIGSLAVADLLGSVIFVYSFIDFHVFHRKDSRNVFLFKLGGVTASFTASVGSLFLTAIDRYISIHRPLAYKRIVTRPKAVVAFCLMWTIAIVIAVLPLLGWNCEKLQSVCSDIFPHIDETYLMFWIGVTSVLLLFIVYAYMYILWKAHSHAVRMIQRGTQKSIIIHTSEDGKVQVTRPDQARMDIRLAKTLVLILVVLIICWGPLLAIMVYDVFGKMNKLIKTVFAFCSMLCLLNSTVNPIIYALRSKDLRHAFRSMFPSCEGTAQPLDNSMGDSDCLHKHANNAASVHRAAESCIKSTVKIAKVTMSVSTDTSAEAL
T1 sequence (P34972 whole entry): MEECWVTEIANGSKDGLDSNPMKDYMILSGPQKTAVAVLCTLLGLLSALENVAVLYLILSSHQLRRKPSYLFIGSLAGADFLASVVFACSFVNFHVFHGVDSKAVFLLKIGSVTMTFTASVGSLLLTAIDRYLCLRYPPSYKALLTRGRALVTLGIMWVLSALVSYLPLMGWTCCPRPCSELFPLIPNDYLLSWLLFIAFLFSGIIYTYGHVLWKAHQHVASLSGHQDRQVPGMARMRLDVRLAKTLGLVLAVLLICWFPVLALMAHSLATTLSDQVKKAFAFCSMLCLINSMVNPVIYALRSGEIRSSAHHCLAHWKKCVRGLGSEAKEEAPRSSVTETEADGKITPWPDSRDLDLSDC

As a reminder, the logD is lipophilicity at a set pH, counting ionised and neutral species. A higher logD goes with a more lipophilic compound. Broadly, the EC50 is the concentration giving half of the maximal effect. The compound `COC1CN(c2ccc(C(=O)NC(C)(C)Cc3nnc(C4CCC4)o3)nc2OCC2CC2)C1` gave a logD in data set [1] of 3.37. Also, the results for the EC50 at Cannabinoid receptor 2 [2] and at Cannabinoid receptor 1 were 4010 nM and above 10 µM, respectively.
The Ki is the dissociation constant of the complex between target and ligand, obtained from inhibition or displacement. High values mean weaker binding, low ones tighter binding. Consider `CCOC(=O)C(CC)(CC)NC(=O)c1ccc(N2CC(OC)C2)c(OCC2CC2)n1`, for which the values for the Ki on Cannabinoid receptor 2 [3] and on Cannabinoid receptor 2 [4] were 2.5 nM and 1.8 nM, respectively. The EC50 on Cannabinoid receptor 2 [2] is 4.4 nM; on Cannabinoid receptor 1, above 10 µM. Also, the Ratio EC50 was above 1000 with CHO and 150 in the data set with CHO (tested as the 11C-labelled form).
Regarding `CCOC(=O)C(CC)(CC)NC(=O)c1ccc(C2CCCC2)c(OCC2CC2)n1`, the inhibition constant (Ki) on Cannabinoid receptor 2 [3] is 16.2 nM; on Cannabinoid receptor 2 [4] it was 38.5 nM. In addition, the 50% effective concentration (EC50) is 2.9 nM on Cannabinoid receptor 2 [2] and above 10 µM on Cannabinoid receptor 1.
Consider `CC(C)(NC(=O)c1ccc(N2CC(F)(F)C2)c(OCC2CC2)n1)c1nnc(-c2cccnc2)o1`, for which the inhibitory constant (Ki) at Cannabinoid receptor 2 [3] and at Cannabinoid receptor 2 [4] was above 10000 nM throughout. Moreover, the EC50 at Cannabinoid receptor 2 [2] was 396 nM; at Cannabinoid receptor 1, above 10 µM.
For the compound `CC(C)(Cc1nnc(-c2ccc(F)cc2)o1)NC(=O)c1ccc(C2CCCC2)c(OCC2CC2)n1`, the inhibitory constant (Ki) was found to be 416 nM at Cannabinoid receptor 2 [3] and 403 nM on Cannabinoid receptor 2 [4]. The EC50 at Cannabinoid receptor 1 is above 10 µM.
The compound `CCC(CC)(NC(=O)c1ccc(N2CC(OC)C2)c(OCC2CC2)n1)C(=O)NC` came in with a log distribution coefficient (logD) in data set [1] of 3.18. In addition, the results for the Ki at Cannabinoid receptor 2 [3] and at Cannabinoid receptor 2 [4] were 170 nM and 60.4 nM, respectively. Moreover, the EC50 at Cannabinoid receptor 1 was above 10 µM.
As to `COCCOCC(C)(C)c1cc(NC(=O)c2ccc(C3CCCC3)c(OCC3CC3)n2)on1`, the Ki is 294 nM on Cannabinoid receptor 2 [3] and 12.7 nM on Cannabinoid receptor 2 [4]. Moreover, at Cannabinoid receptor 1, the 50% effective concentration (EC50) was above 10 µM.
Take `CCC(CC)(NC(=O)c1ccc(N2CC(F)(F)C2)c(OCC2CC2)n1)C(=O)NCCF`: the values for the Ki at Cannabinoid receptor 2 [3] and at Cannabinoid receptor 2 [4] were 774 nM and 403 nM, respectively. The results for the 50% effective concentration (EC50) at Cannabinoid receptor 2 [2] and on Cannabinoid receptor 1 were 27 nM and above 10 µM, respectively.
In the case of `CC(C)(Cc1nnc(-c2ccc(F)cc2)o1)NC(=O)c1ccc(N2CC(F)(F)C2)c(OCC2CC2)n1`, the inhibition constant Ki came out at 3030 nM at Cannabinoid receptor 2 [3] and 1050 nM at Cannabinoid receptor 2 [4]. Moreover, the EC50 on Cannabinoid receptor 1 was above 10 µM.
In turn, `CCC(CC)(NC(=O)c1ccc(N2CC(OC)C2)c(OCC2CC2)n1)C(=O)N1CC(F)C1` had a log distribution coefficient (logD) in data set [1] of 3.25. The inhibition constant Ki on Cannabinoid receptor 2 [3] was 18.3 nM; on Cannabinoid receptor 2 [4], 6.9 nM. Further, the results for the EC50 at Cannabinoid receptor 2 [2] and on Cannabinoid receptor 1 were 4.4 nM and above 10 µM, respectively. Also, the Ratio EC50 with CHO was above 1000. In addition, in data set [5], the outcome was Active.
With `CC(C)(NC(=O)c1ccc(N2CC(F)(F)C2)c(OCC2CC2)n1)c1nnc(-c2ccccc2)o1`, the inhibition constant (Ki) on Cannabinoid receptor 2 [3] is 3960 nM; at Cannabinoid receptor 2 [4] it was above 10000 nM. Moreover, the values for the EC50 at Cannabinoid receptor 2 [2] and at Cannabinoid receptor 1 were above 10000 nM and above 10 µM, respectively.
For the compound `CC(C)(NC(=O)c1ccc(N2CC(F)(F)C2)c(OCC2CC2)n1)c1nnc(C2CC2)o1`, the Ki at Cannabinoid receptor 2 [3] and on Cannabinoid receptor 2 [4] was above 10000 nM each time. Moreover, the concentration giving a half-maximal response (EC50) on Cannabinoid receptor 2 [2] is above 10000 nM; on Cannabinoid receptor 1, above 10 µM.
As for `COC1CN(c2ccc(C(=O)NCC3(O)CCCCC3)nc2OCC2CC2)C1`, the inhibition constant Ki on Cannabinoid receptor 2 [3] turned out to be 2870 nM; on Cannabinoid receptor 2 [4] it was 2230 nM. The EC50 on Cannabinoid receptor 1 is above 10 µM.
Compound `COC1CN(c2ccc(C(=O)NC3(CC(N)=O)COC3)nc2OCC2CC2)C1` returned a logD in data set [1] of 1.7. The Ki on Cannabinoid receptor 2 [3] is 1020 nM; at Cannabinoid receptor 2 [4], 3110 nM. For the same compound, the EC50 at Cannabinoid receptor 1 was above 10 µM.
In data set [1], `CCC(CC)(NC(=O)c1ccc(N2CC(OC)C2)c(OCC2CC2)n1)C(=O)NCCCF` had a logD of 3.67. Moreover, the Ki on Cannabinoid receptor 2 [3] was 2060 nM; at Cannabinoid receptor 2 [4], 5260 nM. Besides, the EC50 at Cannabinoid receptor 1 was above 10 µM.
Turning to `CCC(CC)(NC(=O)c1ccc(N2CC(OC)C2)c(OCC2CC2)n1)C(=O)NCCF`, the pH-dependent lipophilicity (logD) in data set [1] amounted to 3.43. Moreover, the figures for the Ki on Cannabinoid receptor 2 [3] and on Cannabinoid receptor 2 [4] were 902 nM and 421 nM, respectively. For the same compound, the EC50 on Cannabinoid receptor 2 [2] is 281 nM; on Cannabinoid receptor 1, above 10 µM.
Take `COC1CN(c2ccc(C(=O)NC(C)(C)Cc3nnc(-c4ccc(F)cc4)o3)nc2OCC2CC2)C1`: the inhibitory constant (Ki) on Cannabinoid receptor 2 [3] worked out at 466 nM; on Cannabinoid receptor 2 [4], 504 nM. In addition, the concentration for a half-maximal effect (EC50) was 1810 nM at Cannabinoid receptor 2 [2] and above 10 µM on Cannabinoid receptor 1.
On to `CCC(CC)(NC(=O)c1ccc(N2CC(F)(F)C2)c(OCC2CC2)n1)C(=O)NC`, for which, in data set [1], the log distribution coefficient (logD) is 3.76. The Ki amounted to 179 nM on Cannabinoid receptor 2 [3] and 245 nM on Cannabinoid receptor 2 [4]. For the same compound, the EC50 on Cannabinoid receptor 2 [2] is 4.3 nM; on Cannabinoid receptor 1, above 10 µM.
`CCOCCOCC(C)(C)c1cc(NC(=O)c2ccc(C3CCCC3)c(OCC3CC3)n2)on1`: the values for the inhibitory constant (Ki) at Cannabinoid receptor 2 [3] and at Cannabinoid receptor 2 [4] were 264 nM and 11.7 nM, respectively. On Cannabinoid receptor 1, the concentration for a half-maximal effect (EC50) was above 10 µM.
